Experimental data from ChEMBL document CHEMBL5614453 (ACS Med Chem Lett, 2024).
pKi: −log10 of the molar value. Activity calls are given as the source filed them.

Key:
[1] = test system: Mus musculus; experiment: Antihyperalgesic activity in po dosed CFA induced CD-1 albino mouse assessed as inhibition of mechanical allodynia by measuring paw withdrawal threshold measured every 20 mins by von frey test; type: functional, organism-based; conditions: dose 50-200 mg/kg
How it was run: (§1)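 Von Frey testing before dosing and every 20 min afterward. Read-out is the weight (g) the animal tolerated on the paw. Mean of 6 mice from 2 experimental sets; compared with pretest (0 min) and with vehicle-treated controls.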

[2] = test system: Mus musculus; experiment: Antihyperalgesic activity in po dosed CFA induced CD-1 albino mouse assessed as inhibition of thermal hyperalgesia by measuring licking latency measured every 20 mins by hot plate test; type: functional, organism-based; conditions: dose 50-200 mg/kg
How it was run: (§2)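 Hot plate test before dosing and every 20 min after. Time (s) to first hind-paw licking recorded. Mean of 6 mice from 2 experimental sets; compared with pretest (0 min) and vehicle controls.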

[3] = test system: Mus musculus; experiment: Antihyperalgesic activity in po dosed CFA induced CD-1 albino mouse assessed as inhibition of mechanical hyperalgesia by measuring paw withdrawal latency measured every 20 mins by paw pressure test; type: functional, organism-based; conditions: dose 50-200 mg/kg
How it was run: (§3)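 Mechanical hyperalgesia measured by Paw Pressure test before dosing and every 20 min afterward, as paw-withdrawal latency (s). Values are means of 6 mice over 2 experimental sets; statistics vs pretest (0 min) and vs vehicle-treated controls.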

[4] = target: Carbonic anhydrase 1 (Homo sapiens, UniProt P00915); experiment: Inhibition of human CA1 preincubated for 15 mins by phenol red dye based stopped flow CO2 hydration assay
Sequence of Carbonic anhydrase 1 (P00915 whole entry): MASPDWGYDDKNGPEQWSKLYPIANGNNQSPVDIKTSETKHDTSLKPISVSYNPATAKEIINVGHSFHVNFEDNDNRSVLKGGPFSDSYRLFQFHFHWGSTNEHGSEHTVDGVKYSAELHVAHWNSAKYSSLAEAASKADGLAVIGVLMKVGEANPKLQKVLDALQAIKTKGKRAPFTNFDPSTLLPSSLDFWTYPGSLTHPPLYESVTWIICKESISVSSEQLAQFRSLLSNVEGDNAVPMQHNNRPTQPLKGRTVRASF

[5] = target: Carbonic anhydrase 4 (Homo sapiens, UniProt P22748); experiment: Inhibition of human CA4 preincubated for 15 mins by phenol red dye based stopped flow CO2 hydration assay
Sequence of Carbonic anhydrase 4 (P22748 whole entry): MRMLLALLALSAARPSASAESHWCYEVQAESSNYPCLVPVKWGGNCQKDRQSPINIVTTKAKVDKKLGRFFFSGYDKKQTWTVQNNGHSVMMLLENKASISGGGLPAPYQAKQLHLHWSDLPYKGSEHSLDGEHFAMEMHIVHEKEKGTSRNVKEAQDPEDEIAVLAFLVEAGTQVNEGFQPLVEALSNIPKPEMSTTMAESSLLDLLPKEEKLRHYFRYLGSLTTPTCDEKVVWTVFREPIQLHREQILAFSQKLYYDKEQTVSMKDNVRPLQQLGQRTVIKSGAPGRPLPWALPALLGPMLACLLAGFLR

[6] = target: Carbonic anhydrase 7 (Homo sapiens, UniProt P43166); experiment: Inhibition of human CA7 preincubated for 15 mins by phenol red dye based stopped flow CO2 hydration assay
Sequence of Carbonic anhydrase 7 (P43166 whole entry): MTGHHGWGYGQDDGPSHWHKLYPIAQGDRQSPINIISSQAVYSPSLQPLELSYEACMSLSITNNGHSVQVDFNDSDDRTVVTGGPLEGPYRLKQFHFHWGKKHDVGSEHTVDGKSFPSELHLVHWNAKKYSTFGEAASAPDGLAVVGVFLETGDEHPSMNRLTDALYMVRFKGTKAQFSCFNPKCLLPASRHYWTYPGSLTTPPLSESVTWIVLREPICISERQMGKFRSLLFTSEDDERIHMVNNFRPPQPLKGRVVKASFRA

[7] = target: Carbonic anhydrase 9 (Homo sapiens, UniProt Q16790); experiment: Inhibition of human CA9 preincubated for 15 mins by phenol red dye based stopped flow CO2 hydration assay
[8] = target: Carbonic anhydrase 12 (Homo sapiens, UniProt O43570); experiment: Inhibition of human CA12 preincubated for 15 mins by phenol red dye based stopped flow CO2 hydration assay
Sequence of Carbonic anhydrase 12 (O43570 whole entry): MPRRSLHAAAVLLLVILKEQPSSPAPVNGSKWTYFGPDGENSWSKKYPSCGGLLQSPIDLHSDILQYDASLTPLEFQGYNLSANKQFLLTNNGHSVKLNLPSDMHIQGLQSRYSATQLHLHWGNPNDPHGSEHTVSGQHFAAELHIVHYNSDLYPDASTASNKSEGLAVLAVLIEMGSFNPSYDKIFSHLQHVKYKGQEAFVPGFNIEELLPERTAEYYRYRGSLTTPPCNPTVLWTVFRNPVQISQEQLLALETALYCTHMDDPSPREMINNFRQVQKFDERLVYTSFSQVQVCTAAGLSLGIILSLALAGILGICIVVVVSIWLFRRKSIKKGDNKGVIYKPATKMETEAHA

[9] = test system: Mus musculus; experiment: Antihyperalgesic activity in CFA induced CD-1 albino mouse assessed as inhibition of thermal hyperalgesia by measuring licking latency at 50 to 200 mg/kg, po measured after 40 mins by hot plate test; type: functional, organism-based; conditions: dose 50-200 mg/kg; how it was run: as §2
[10] = test system: Mus musculus; experiment: Antihyperalgesic activity in CFA induced CD-1 albino mouse assessed as inhibition of mechanical hyperalgesia by measuring paw withdrawal latency at 50 to 200 mg/kg, po measured after 40 mins by paw pressure test; type: functional, organism-based; conditions: dose 50-200 mg/kg; how it was run: as §3
[11] = test system: Mus musculus; experiment: Antihyperalgesic activity in CFA induced CD-1 albino mouse assessed as inhibition of mechanical allodynia by measuring paw withdrawal threshold at 50 to 200 mg/kg, po measured after 40 mins by von frey test; type: functional, organism-based; conditions: dose 50-200 mg/kg; how it was run: as §1
[12] = test system: Mus musculus; experiment: Antihyperalgesic activity in CFA induced CD-1 albino mouse assessed as inhibition of thermal hyperalgesia by measuring licking latency at 50 to 200 mg/kg, po measured after 80 mins by hot plate test; type: functional, organism-based; conditions: dose 50-200 mg/kg; how it was run: as §2
[13] = test system: Mus musculus; experiment: Antihyperalgesic activity in CFA induced CD-1 albino mouse assessed as inhibition of mechanical hyperalgesia by measuring paw withdrawal latency at 50 to 200 mg/kg, po measured after 80 mins by paw pressure test; type: functional, organism-based; conditions: dose 50-200 mg/kg; how it was run: as §3
[14] = test system: Mus musculus; experiment: Antihyperalgesic activity in CFA induced CD-1 albino mouse assessed as inhibition of mechanical allodynia by measuring paw withdrawal threshold at 50 to 200 mg/kg, po measured after 80 mins by von frey test; type: functional, organism-based; conditions: dose 50-200 mg/kg; how it was run: as §1
[15] = target: Carbonic anhydrase 2 (Homo sapiens, UniProt P00918); experiment: Inhibition of human CA2 preincubated for 15 mins by phenol red dye based stopped flow CO2 hydration assay
[16] = test system: Mus musculus; experiment: Antihyperalgesic activity in CFA induced CD-1 albino mouse assessed as increase in pain threshold by measuring licking latency at 270 mg/kg, po measured after 40 mins by hot plate test; type: functional, organism-based
How it was run: (§4)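 Mice received an intraplantar CFA injection, and vehicle-treated animals served as controls. Thermal hyperalgesia was measured by hot plate as time in s to the first hind-paw licking. Readings were taken before dosing and every 20 min afterwards. Values are the mean of 6 mice from 2 experimental sets.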

[17] = test system: Mus musculus; experiment: Antihyperalgesic activity in CFA induced CD-1 albino mouse assessed as inhibition of mechanical hyperalgesia by measuring paw withdrawal latency at 270 to 405 mg/kg, po measured every 20 mins by paw pressure test; type: functional, organism-based; conditions: dose 270-405 mg/kg
How it was run: (§5)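 Inflammatory pain was induced by intraplantar CFA, with vehicle-treated controls. Mechanical hyperalgesia was measured by paw pressure test as paw withdrawal latency (s), before dosing and every 20 min after. Values are the mean of 6 mice from 2 experimental sets.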

[18] = test system: Mus musculus; experiment: Antihyperalgesic activity in CFA induced CD-1 albino mouse assessed as inhibition of mechanical allodynia by measuring paw withdrawal threshold at 270 to 405 mg/kg, po measured every 20 mins by von frey test; type: functional, organism-based; conditions: dose 270-405 mg/kg
[19] = test system: Mus musculus; experiment: Antihyperalgesic activity in CFA induced CD-1 albino mouse assessed as increase in pain threshold by measuring paw withdrawal latency at 270 mg/kg, po measured after 40 mins by paw pressure test; type: functional; how it was run: as §5
[20] = test system: Mus musculus; experiment: Antihyperalgesic activity in CFA induced CD-1 albino mouse assessed as increase in pain threshold by measuring paw withdrawal latency at 270 mg/kg, po measured after 40 mins by von frey test; type: functional
How it was run: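 Intraplantar CFA was used to induce inflammatory pain in mice, with vehicle-treated controls. Mechanical allodynia was measured by Von Frey test as the weight (g) tolerated on the paw, before dosing and every 20 min after. Values are the mean of 6 mice from 2 experimental sets.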

[21] = test system: Mus musculus; experiment: Antihyperalgesic activity in CFA induced CD-1 albino mouse assessed as increase in pain threshold by measuring licking latency at 405 mg/kg, po measured after 40 mins by hot plate test; type: functional, organism-based; how it was run: as §4
[22] = test system: Mus musculus; experiment: Antihyperalgesic activity in CFA induced CD-1 albino mouse assessed as increase in pain threshold by measuring paw withdrawal latency at 405 mg/kg, po measured after 40 mins by paw pressure test; type: functional, organism-based; how it was run: as §5
[23] = test system: Mus musculus; experiment: Antihyperalgesic activity in CFA induced CD-1 albino mouse assessed as increase in pain threshold by measuring paw withdrawal latency at 405 mg/kg, po measured after 40 mins by von frey test; type: functional, organism-based
[24] = test system: Mus musculus; experiment: Antihyperalgesic activity in CFA induced CD-1 albino mouse assessed as inhibition of thermal hyperalgesia by measuring licking latency at 220 mg/kg, po measured every 20 mins by hot plate test; type: functional, organism-based; how it was run: as §2
[25] = test system: Mus musculus; experiment: Antihyperalgesic activity in CFA induced CD-1 albino mouse assessed as inhibition of mechanical hyperalgesia by measuring paw withdrawal latency at 220 mg/kg, po measured every 20 mins by paw pressure test; type: functional, organism-based; how it was run: as §3
[26] = test system: Mus musculus; experiment: Antihyperalgesic activity in CFA induced CD-1 albino mouse assessed as inhibition of mechanical allodynia by measuring paw withdrawal threshold at 220 mg/kg, po measured every 20 mins by von frey test; type: functional, organism-based; how it was run: as §1
[27] = test system: Mus musculus; experiment: Antihyperalgesic activity in CFA induced CD-1 albino mouse assessed as inhibition of thermal hyperalgesia by measuring licking latency at 330 mg/kg, po measured after 20 to 100 mins by hot plate test; type: functional, organism-based; conditions: time 20-100 min; how it was run: as §2
[28] = test system: Mus musculus; experiment: Antihyperalgesic activity in CFA induced CD-1 albino mouse assessed as inhibition of mechanical hyperalgesia by measuring paw withdrawal latency at 330 mg/kg, po measured after 20 to 100 mins by paw pressure test; type: functional, organism-based; conditions: time 20-100 min; how it was run: as §3
[29] = test system: Mus musculus; experiment: Antihyperalgesic activity in CFA induced CD-1 albino mouse assessed as inhibition of mechanical allodynia by measuring paw withdrawal threshold at 330 mg/kg, po measured after 20 to 100 mins by von frey test; type: functional, organism-based; conditions: time 20-100 min; how it was run: as §1

CC(=O)Oc1ccccc1C(=O)O [ASPIRIN]
Activity [1]: Dose-Dependent Effect | Activity [2]: Dose-Dependent Effect | Activity [3]: Dose-Dependent Effect | pKi [4]: < 4.00 | pKi [5]: < 4.00 | pKi [6]: < 4.00 | pKi [7]: < 4.00 | pKi [8]: < 4.00 | Activity [9]: Active | Activity [10]: Active | Activity [11]: Active | Activity [12]: inactive | Activity [13]: inactive | Activity [14]: inactive

CC(=O)[Se]c1ccccc1C(=O)O
pKi [4]: 5.28 | pKi [15]: 4.49 | pKi [5]: 4.32 | pKi [6]: 5.28 | pKi [7]: 5.85 | pKi [8]: 5.09 | Activity [16]: Active | Activity [17]: Active | Activity [18]: Active | Activity [19]: >50% | Activity [20]: >50% | Activity [21]: inactive | Activity [22]: inactive | Activity [23]: inactive

CC(=O)Sc1ccccc1C(=O)O
pKi [4]: 4.14 | pKi [15]: 4.19 | pKi [5]: 4.11 | pKi [6]: 4.73 | pKi [7]: 4.96 | pKi [8]: 4.85 | Activity [24]: Active | Activity [25]: Active | Activity [26]: Active | Activity [27]: Active | Activity [28]: Active | Activity [29]: Active
